Data set [1] has as its target T1, Amine oxidase [flavin-containing] A (Rattus norvegicus, UniProt P21396).
T1 sequence (P21396 whole entry): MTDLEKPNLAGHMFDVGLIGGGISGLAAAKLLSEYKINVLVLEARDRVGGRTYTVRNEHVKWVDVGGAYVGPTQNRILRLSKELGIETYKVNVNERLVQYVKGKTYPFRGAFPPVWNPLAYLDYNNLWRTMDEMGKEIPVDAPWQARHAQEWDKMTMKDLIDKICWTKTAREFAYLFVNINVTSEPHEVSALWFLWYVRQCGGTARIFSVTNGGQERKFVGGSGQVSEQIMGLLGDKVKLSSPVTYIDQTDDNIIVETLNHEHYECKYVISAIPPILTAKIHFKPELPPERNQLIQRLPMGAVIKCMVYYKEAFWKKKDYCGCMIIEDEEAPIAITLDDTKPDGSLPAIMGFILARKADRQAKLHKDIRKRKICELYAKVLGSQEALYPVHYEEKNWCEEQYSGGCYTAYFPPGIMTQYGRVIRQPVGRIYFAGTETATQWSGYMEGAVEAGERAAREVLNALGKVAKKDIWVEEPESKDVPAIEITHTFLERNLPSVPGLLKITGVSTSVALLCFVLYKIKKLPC
The experiment in a line: In vitro inhibitory concentration against Monoamine oxidase A of rat brain homogenates; value ranges from 100-340. The data set is classed as tissue-based.

For data set [2], the target named is T2, Acetylcholinesterase (Homo sapiens, UniProt P22303). The experiment in a line: In vitro inhibitory concentration against purified Acetylcholinesterase of human erythrocytes; value ranges from 91.8-732.
T2 sequence (P22303 whole entry): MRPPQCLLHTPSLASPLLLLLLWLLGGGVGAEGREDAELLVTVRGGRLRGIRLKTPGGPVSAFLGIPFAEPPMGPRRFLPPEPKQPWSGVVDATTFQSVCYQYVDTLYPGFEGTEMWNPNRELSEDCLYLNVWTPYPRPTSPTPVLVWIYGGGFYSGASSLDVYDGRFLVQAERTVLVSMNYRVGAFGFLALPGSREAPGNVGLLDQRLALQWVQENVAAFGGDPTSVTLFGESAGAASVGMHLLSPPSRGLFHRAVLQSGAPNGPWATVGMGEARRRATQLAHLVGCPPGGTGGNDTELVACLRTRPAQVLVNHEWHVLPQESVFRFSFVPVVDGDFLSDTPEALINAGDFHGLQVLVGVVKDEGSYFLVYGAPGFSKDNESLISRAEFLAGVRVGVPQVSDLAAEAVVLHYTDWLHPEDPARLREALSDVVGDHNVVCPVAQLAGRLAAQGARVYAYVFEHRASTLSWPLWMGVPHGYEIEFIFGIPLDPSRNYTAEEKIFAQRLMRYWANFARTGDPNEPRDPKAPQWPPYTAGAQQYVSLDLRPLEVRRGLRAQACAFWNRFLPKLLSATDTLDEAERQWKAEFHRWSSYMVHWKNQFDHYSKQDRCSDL
Data set [3] addresses T3, Butyrylcholinesterase (Equus caballus, UniProt Q9N1N9). Briefly: In vitro inhibitory concentration against Butyrylcholinesterase of horse serum; value ranges from 1.38-1.65. An outline of the steps: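 Ellman assay followed, with 200 µM butyrylthiocholine as substrate. Runs were in triplicate with four-point dose-response curves. IC50 and fiducial limits came from log concentration versus % inhibition.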

The target of data set [4] is T4, Amine oxidase [flavin-containing] B (Rattus norvegicus, UniProt P19643).
T4 sequence (P19643 whole entry): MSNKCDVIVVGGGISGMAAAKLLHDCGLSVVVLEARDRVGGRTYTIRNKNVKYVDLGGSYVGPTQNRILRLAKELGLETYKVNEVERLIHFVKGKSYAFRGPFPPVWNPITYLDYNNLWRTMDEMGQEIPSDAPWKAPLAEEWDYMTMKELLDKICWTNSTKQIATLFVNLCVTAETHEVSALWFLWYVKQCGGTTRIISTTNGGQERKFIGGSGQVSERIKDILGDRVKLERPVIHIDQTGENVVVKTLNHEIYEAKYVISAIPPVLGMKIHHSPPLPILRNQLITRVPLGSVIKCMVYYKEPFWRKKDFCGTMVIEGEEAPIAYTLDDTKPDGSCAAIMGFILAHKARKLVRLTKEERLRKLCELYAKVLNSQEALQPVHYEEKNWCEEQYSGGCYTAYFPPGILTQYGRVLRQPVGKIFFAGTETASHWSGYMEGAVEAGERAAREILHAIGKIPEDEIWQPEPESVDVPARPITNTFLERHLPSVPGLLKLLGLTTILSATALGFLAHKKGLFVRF
Briefly: In vitro inhibitory concentration against Monoamine oxidase B of rat brain homogenates; value ranges from 0.07-0.59. The data set is classed as tissue-based. An outline of the steps:
(§1)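 Rat brain homogenate (in 0.3 M sucrose) as enzyme source; compounds diluted 10⁻²M to 10⁻⁹M in 0.05 M phosphate buffer with 0.15 μM clorgyline; preincubated 60 min at 37 °C, then 10 μM ¹⁴C-phenylethylamine added for 20 min more; stopped with citric acid; metabolites extracted into toluene/ethyl acetate, scintillation counted; activity as % of control, tranylcypromine blank.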

Data set [5] has as its target T1, Amine oxidase [flavin-containing] A. Briefly: In vitro inhibitory concentration against Monoamine oxidase A of rat brain homogenates; value ranges from 600-1100. Type of data set: tissue-based.
The target in data set [6] is T4, Amine oxidase [flavin-containing] B. Briefly: In vitro inhibitory concentration against Monoamine oxidase B of rat brain homogenates; value ranges from 150-360. Type of data set: tissue-based.
Data set [7] addresses T2, Acetylcholinesterase. Briefly: In vitro inhibitory concentration against purified Acetylcholinesterase of human erythrocytes.
Data set [8] has as its target T2, Acetylcholinesterase. The experiment in a line: In vitro inhibitory concentration against purified Acetylcholinesterase of human erythrocytes; value ranges from 22.2-56.8.
Data set [9] deals with T4, Amine oxidase [flavin-containing] B. The experiment in a line: In vitro inhibitory concentration against Monoamine oxidase B of rat brain homogenates. The data set is classed as tissue-based.
For data set [10], the target named is T1, Amine oxidase [flavin-containing] A. The experiment in a line: In vitro inhibitory concentration against Monoamine oxidase A of rat brain homogenates; value ranges from 100-310. The data set is classed as tissue-based.
Data set [11] shares this target. The experiment in a line: In vitro inhibitory concentration against Monoamine oxidase A of rat brain homogenates; value ranges from 11-38. Type of data set: tissue-based.
Data set [12] addresses T2, Acetylcholinesterase. Briefly: In vitro inhibitory concentration against purified Acetylcholinesterase of human erythrocytes; value ranges from 5.6-11.9.
Data set [13] concerns the target T4, Amine oxidase [flavin-containing] B. Briefly: In vitro inhibitory concentration against Monoamine oxidase B of rat brain homogenates; value ranges from 0.19-0.26. Type of data set: tissue-based. An outline of the steps:
as §1

Data set [14] addresses T1, Amine oxidase [flavin-containing] A. Briefly: In vitro inhibitory concentration against Monoamine oxidase A of rat brain homogenates; value ranges from 0.8-1.0. Type of data set: tissue-based.
For data set [15], the target named is T2, Acetylcholinesterase. Briefly: In vitro inhibitory concentration against purified Acetylcholinesterase of human erythrocytes; value ranges from 1.7-2.5.
In data set [16] the target is T4, Amine oxidase [flavin-containing] B. The experiment in a line: In vitro inhibitory concentration against Monoamine oxidase B of rat brain homogenates; value ranges from 0.019-0.021. The data set is classed as tissue-based. An outline of the steps: as §1
Data set [17] concerns the target T1, Amine oxidase [flavin-containing] A. Briefly: In vitro inhibitory concentration against Monoamine oxidase A of rat brain homogenates; value ranges from 0.005-0.010. The data set is classed as tissue-based.
A short description of data set [18]: Bimolecular rate constant for carbamoylation of ACHE. Type of data set: ADME. A digest of the protocol:
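Human erythrocyte AChE preincubated with inhibitor at 37 °C in 0.1 M phosphate buffer, pH 7.4, under Ellman conditions with 200 µM […]. Pseudo-first-order rate constants (k_obs) for progressive inhibition were obtained at 4-5 inhibitor concentrations. The apparent bimolecular carbamylation constant k_i was calculated from these.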

Data set [19] can be described thus: Pseudo-first order rate constant for carbamoylation of ACHE at 100 (uM) concentration. Type of data set: ADME. An outline of the steps: (§2)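 Human erythrocyte AChE, same Ellman conditions: 200 µM […], 60 min preincubation at 37 °C, 0.1 M phosphate pH 7.4. Progressive inhibition followed at 4-5 inhibitor concentrations. Pseudo-first-order k_obs (min⁻¹) derived per concentration; apparent bimolecular carbamylation constant k_i calculated from these.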

Data set [20] in a line: Pseudo-first order rate constant for carbamoylation of ACHE at 200 (uM) concentration. The data set is classed as ADME. A digest of the protocol:
as §2

A short description of data set [21]: Pseudo-first order rate constant for carbamoylation of ACHE at 300 (uM) concentration. Type of data set: ADME. A digest of the protocol:
as §2

The nature of data set [22]: Pseudo-first order rate constant for carbamoylation of ACHE at 400 (uM) concentration. The data set is classed as ADME. An outline of the steps: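 Pseudo-first-order rate constants kobs measured at 4-5 inhibitor concentrations following Bar-On et al. Apparent bimolecular carbamylation constant ki calculated from these.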
Data set [23] is described as follows: Pseudo-first order rate constant for carbamoylation of ACHE at 50 (uM) concentration. The data set is classed as ADME. An outline of the steps:
as §2

Data set [24] deals with T3, Butyrylcholinesterase. The experiment in a line: In vitro inhibitory concentration against Butyrylcholinesterase of horse serum; value ranges from 1.54-2.83.
Data set [25] concerns the target T2, Acetylcholinesterase.
Data set [26] deals with T2, Acetylcholinesterase. The experiment in a line: In vitro inhibitory concentration against purified Acetylcholinesterase of human erythrocytes; value ranges from 9.8-157.
Data set [27] deals with T3, Butyrylcholinesterase.
The target in data set [28] is T4, Amine oxidase [flavin-containing] B. The experiment in a line: In vitro inhibitory concentration against Monoamine oxidase B of rat brain homogenates; value ranges from 1.6-2.9. The data set is classed as tissue-based.
The target in data set [29] is T1, Amine oxidase [flavin-containing] A. The experiment in a line: In vitro inhibitory concentration against Monoamine oxidase A of rat brain homogenates; value ranges from 1.0-1.8. The data set is classed as tissue-based.
Data set [30] has as its target T2, Acetylcholinesterase. The experiment in a line: In vitro inhibitory concentration against purified Acetylcholinesterase of human erythrocytes; value ranges from 1.27-1.86.
In data set [31] the target is T2, Acetylcholinesterase. Briefly: In vitro inhibitory concentration against purified Acetylcholinesterase of human erythrocytes; value ranges from […]-[…].
Data set [32] deals with T1, Amine oxidase [flavin-containing] A. Briefly: In vitro inhibitory concentration against Monoamine oxidase A of rat brain homogenates. Type of data set: tissue-based.

T3 sequence (Q9N1N9 whole entry): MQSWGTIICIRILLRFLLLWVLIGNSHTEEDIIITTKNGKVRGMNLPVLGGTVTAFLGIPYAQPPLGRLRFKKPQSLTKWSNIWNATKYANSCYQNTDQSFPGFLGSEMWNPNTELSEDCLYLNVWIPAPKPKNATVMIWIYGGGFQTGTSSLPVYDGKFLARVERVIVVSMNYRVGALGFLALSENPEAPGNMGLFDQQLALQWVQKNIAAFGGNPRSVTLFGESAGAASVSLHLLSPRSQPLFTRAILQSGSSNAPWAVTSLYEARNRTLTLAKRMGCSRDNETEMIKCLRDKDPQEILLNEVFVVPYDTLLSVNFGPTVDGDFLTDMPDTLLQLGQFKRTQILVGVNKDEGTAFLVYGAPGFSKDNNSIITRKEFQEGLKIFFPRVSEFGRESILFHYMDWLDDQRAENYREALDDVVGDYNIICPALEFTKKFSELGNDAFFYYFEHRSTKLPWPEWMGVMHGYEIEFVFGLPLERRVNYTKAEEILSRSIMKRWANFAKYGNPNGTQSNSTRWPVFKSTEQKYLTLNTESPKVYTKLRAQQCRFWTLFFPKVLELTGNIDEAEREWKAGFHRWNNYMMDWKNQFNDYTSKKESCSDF

In general, IC50 refers to the point on the concentration scale where inhibition reaches its midpoint. Low readings indicate greater potency in that assay, high ones weaker potency in that assay. In turn, `C#CCNC(C)Cc1ccccc1` (configuration not stated) showed an IC50 in data set [1] of 195 µM.
Take `C#CCN(C)C(C)Cc1cccc(OC(=O)N(C)CC)c1` (configuration not stated): the values for the 50% inhibitory concentration (IC50) (against Acetylcholinesterase [2]; at Butyrylcholinesterase [3]; in data set [4]) were 234 µM, 1.5 µM and 0.1 µM, respectively.
In the case of `C#CCNC(C)Cc1cccc(O)c1` (configuration not stated), the values for the IC50 in [5] and in [6] were 830 µM and 230 µM, respectively.
Turning to `CC(c1cccc(OC(=O)N(C)C)c1)N(C)C` (configuration not stated), the midpoint of inhibition against Acetylcholinesterase [7], the IC50, lay at 0.03 µM.
For the molecule `CCN(C)C(=O)Oc1cccc(CCN)c1`, the figures for the IC50 (against Acetylcholinesterase [8]; in [9]; in data set [10]) were 35.5 µM, above 1000 µM and 180 µM, respectively.
In the case of `CCN(C)C(=O)Oc1cccc(CCNC)c1`, the 50% inhibitory concentration (IC50) in [9] was above 1000 µM; in [11], 20 µM.
As to `C#CCN(C)[C@H](C)Cc1cccc(OC(=O)N(C)C2CCCCC2)c1`, the figures for the IC50 (against Acetylcholinesterase [12]; in [13]; in data set [14]) were 7.9 µM, 0.22 µM and 0.9 µM, respectively.
The molecule `C#CCN(C)[C@H](C)Cc1cccc(OC(=O)N(C)CCCCCC)c1` had an IC50 against Acetylcholinesterase [15] of 2 µM. In other words, the single-digit micromolar range.
Consider `C#CCN(C)[C@@H]1CCc2ccc(O)cc21`, for which the IC50 was determined as 0.02 µM in data set [16] and 0.007 µM in data set [17].
In the case of `C#CCN[C@@H]1CCc2ccc(OC(=O)N(C)CC)cc21.Cl`, the “Bimolecular carbamoylation rate constant (ki)” value in data set [18] is 1.7 M⁻¹ s⁻¹. For the same molecule, the K obs in data set [19] stood at 21 min⁻¹; in data set [20] it was 32 min⁻¹; in data set [21], 42 min⁻¹; in data set [22], 52 min⁻¹; in data set [23], 16 min⁻¹. The half-inhibitory concentration (IC50) against Butyrylcholinesterase [24] is 1.98 µM; in [9], above 1000 µM; against Acetylcholinesterase [25], 31.8 µM.
`C#CCN(C)C(C)Cc1cccc(OC(=O)N(C)CCC)c1` (configuration not stated): the IC50 against Acetylcholinesterase [26] is 33.1 µM; at Butyrylcholinesterase [27] it was 22.8 µM.
As for `C#CCNC1CCc2cccc(O)c21` (configuration not stated), the IC50 in data set [28] was 2.1 µM; in [29], 1.3 µM.
With `CN(C)C(=O)Oc1ccc2c(c1)C(N)CCC2` (configuration not stated), the IC50 on Acetylcholinesterase [30] amounted to 1.48 µM.
In turn, `CCCNC1CCc2ccc(OC(=O)N(C)CC)cc21` (configuration not stated) came in with an IC50 at Acetylcholinesterase [31] of 3.6 µM.
As to `C#CCNC1CCc2ccc(OC(=S)N(C)CC)cc21` (configuration not stated), the IC50 on Acetylcholinesterase [7] is above 500 µM.
On to `CCCN(C)C(=O)Oc1cccc2c1C(N)CC2` (configuration not stated), for which the IC50 is above 1000 µM in [9] and 1000 µM in [32].
On Acetylcholinesterase [7], `C#CCN(C)C1CCc2cccc(OC(=O)N(C)CCC)c21` (configuration not stated) came in with an IC50 above 1000 µM.

Source of the values: ChEMBL document CHEMBL1135657, “Novel dual inhibitors of AChE and MAO derived from hydroxy aminoindan and phenethylamine as potential treatment for Alzheimer's disease” (J Med Chem, 2002).
